The values that follow come from ChEMBL document CHEMBL2057152, “Synthesis and antibacterial activity against Clostridium difficile of novel demethylvancomycin derivatives” (2012).

Structures are written as SMILES. Values after ≈ are worked out from the molar mass of the structure shown.

Assay type in all cases: functional
The subject of assay [1] is Clostridioides difficile. Briefly: Antibacterial activity against Clostridium difficile IQCC 23903 after 16 hrs by two-fold serial dilution method. Particulars: IQCC 23903, 16 h. The method in brief:
(§1)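 CLSI agar dilution MIC. Compounds are dissolved in 50% water in DMSO as a stock, twofold serially diluted in sterile water, then diluted 10-fold into Mueller-Hinton agar. Organisms are grown in MH broth at 35 °C for 8 h and adjusted to 0.5 McFarland. They are applied to the drug-containing plates by multipoint inoculator and incubated at 35 °C for 16 h. Vancomycin and demethylvancomycin serve as controls.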

Assay [2] is described as follows: Antibacterial activity against Clostridium difficile ATCC 43255 after 16 hrs by two-fold serial dilution method. As to conditions: Clostridioides difficile, ATCC 43255, 16 h. The method in brief: as §1
The test system of assay [3] is Clostridioides difficile. As to the kind of experiment: Ratio of MIC for vancomycin to compound MIC for Clostridium difficile IQCC 23903 after 16 hrs by two-fold serial dilution method.
Assay [4] relates to Clostridioides difficile. As to the kind of experiment: Antibacterial activity against Clostridium difficile ATCC 700792 after 16 hrs by two-fold serial dilution method. As to conditions: ATCC 700792, 16 h. The method in brief: as §1
Assay [5] deals with Clostridioides difficile. As to the kind of experiment: Ratio of MIC for vancomycin to compound MIC for Clostridium difficile ATCC 700057 after 16 hrs by two-fold serial dilution method.
Assay [6] concerns Clostridioides difficile. Briefly: Antibacterial activity against Clostridium difficile ATCC 700057 after 16 hrs by two-fold serial dilution method. Particulars: ATCC 700057, 16 h. Put shortly: as §1
Assay [7] has as its system Clostridioides difficile. Briefly: Ratio of MIC for demethylvancomycin to compound MIC for Clostridium difficile ATCC 43255 after 16 hrs by two-fold serial dilution method.
In assay [8] the test system is Clostridioides difficile. Briefly: Ratio of MIC for demethylvancomycin to compound MIC for Clostridium difficile IQCC 23903 after 16 hrs by two-fold serial dilution method.
Assay [9] concerns Clostridioides difficile. As to the kind of experiment: Ratio of MIC for vancomycin to compound MIC for Clostridium difficile ATCC 43255 after 16 hrs by two-fold serial dilution method.
Assay [10] deals with Clostridioides difficile. Briefly: Ratio of MIC for vancomycin to compound MIC for Clostridium difficile ATCC 700792 after 16 hrs by two-fold serial dilution method.
Assay [11] has as its system Clostridioides difficile. Briefly: Ratio of MIC for demethylvancomycin to compound MIC for Clostridium difficile ATCC 700792 after 16 hrs by two-fold serial dilution method.
The test system of assay [12] is Clostridioides difficile. As to the kind of experiment: Ratio of MIC for demethylvancomycin to compound MIC for Clostridium difficile ATCC 700057 after 16 hrs by two-fold serial dilution method.
Assay [13] deals with Enterococcus faecalis. As to the kind of experiment: Antibacterial activity against Enterococcus faecalis ATCC 700802 after 16 hrs by two-fold serial dilution method. Particulars: ATCC 700802, 16 h. The method in brief: as §1
The test system of assay [14] is Enterococcus faecalis. As to the kind of experiment: Ratio of MIC for vancomycin to compound MIC for Enterococcus faecalis ATCC 700802 after 16 hrs by two-fold serial dilution method.
For assay [15], the system named is Enterococcus faecalis. Briefly: Ratio of MIC for demethylvancomycin to compound MIC for Enterococcus faecalis ATCC 700802 after 16 hrs by two-fold serial dilution method.

One may read the MIC as the smallest concentration in the dilution series that meets the test's criterion for growth inhibition. Low readings indicate greater potency, high ones weaker potency. For `CC(C)C[C@@H](N)C(=O)N[C@H]1C(=O)N[C@@H](CC(N)=O)C(=O)N[C@H]2C(=O)N[C@H]3C(=O)N[C@H](C(=O)N[C@H](C(=O)O)c4cc(O)cc(O)c4-c4cc3ccc4O)[C@H](O)c3ccc(c(Cl)c3)Oc3cc2cc(c3O[C@@H]2O[C@H](CO)[C@@H](O)[C@H](O)[C@H]2O[C@H]2C[C@](C)(NCc3ccc(Br)cc3)[C@H](O)[C@H](C)O2)Oc2ccc(cc2Cl)[C@H]1O`, the MIC stood at 0.25 µg/mL (≈ 0.156 µM) in the assay with Clostridioides difficile [1]; 0.25 µg/mL (≈ 0.156 µM) in [2]; 0.25 µg/mL (≈ 0.156 µM) with Clostridioides difficile [4]; 0.25 µg/mL (≈ 0.156 µM) against Clostridioides difficile [6]; 8 µg/mL (≈ 4.99 µM) against Enterococcus faecalis [13]. The Ratio in the assay on Clostridioides difficile [3], in the assay with Clostridioides difficile [5], in the assay with Clostridioides difficile [7], in the assay on Clostridioides difficile [8], in the assay on Clostridioides difficile [9] and in the assay with Clostridioides difficile [10] was 2 each time. Further, the Ratio in the assay on Clostridioides difficile [11] and with Clostridioides difficile [12] was 2 each time.
`CC(C)C[C@@H](N)C(=O)N[C@H]1C(=O)N[C@@H](CC(N)=O)C(=O)N[C@H]2C(=O)N[C@H]3C(=O)N[C@H](C(=O)N[C@H](C(=O)O)c4cc(O)cc(O)c4-c4cc3ccc4O)[C@H](O)c3ccc(c(Cl)c3)Oc3cc2cc(c3O[C@@H]2O[C@H](CO)[C@@H](O)[C@H](O)[C@H]2O[C@H]2C[C@](C)(NCc3ccc4ccccc4c3)[C@H](O)[C@H](C)O2)Oc2ccc(cc2Cl)[C@H]1O`: the MIC was 0.25 µg/mL (≈ 0.159 µM) against Clostridioides difficile [1]; 0.25 µg/mL (≈ 0.159 µM) in assay [2]; 0.125 µg/mL (≈ 0.0793 µM) in the assay with Clostridioides difficile [4]; 0.25 µg/mL (≈ 0.159 µM) in the assay with Clostridioides difficile [6]; 16 µg/mL (≈ 10.2 µM) against Enterococcus faecalis [13]. The Ratio with Clostridioides difficile [3], in the assay on Clostridioides difficile [5], in the assay with Clostridioides difficile [7], with Clostridioides difficile [8], in the assay with Clostridioides difficile [9] and with Clostridioides difficile [10] was 2 in each case. The Ratio with Clostridioides difficile [11] and with Clostridioides difficile [12] was 2 in each case.
As to `CC(C)C[C@@H](N)C(=O)N[C@H]1C(=O)N[C@@H](CC(N)=O)C(=O)N[C@H]2C(=O)N[C@H]3C(=O)N[C@H](C(=O)N[C@H](C(=O)O)c4cc(O)cc(O)c4-c4cc3ccc4O)[C@H](O)c3ccc(c(Cl)c3)Oc3cc2cc(c3O[C@@H]2O[C@H](CO)[C@@H](O)[C@H](O)[C@H]2O[C@H]2C[C@](C)(NCc3c4ccccc4cc4ccccc34)[C@H](O)[C@H](C)O2)Oc2ccc(cc2Cl)[C@H]1O`, the MIC against Clostridioides difficile [1] amounted to 0.25 µg/mL (≈ 0.154 µM); in assay [2], 0.25 µg/mL (≈ 0.154 µM); in the assay with Clostridioides difficile [4], 0.25 µg/mL (≈ 0.154 µM); against Clostridioides difficile [6], 0.5 µg/mL (≈ 0.308 µM); with Enterococcus faecalis [13], 2 µg/mL (≈ 1.23 µM). Also, the Ratio in the assay with Clostridioides difficile [3], in the assay on Clostridioides difficile [5], with Clostridioides difficile [7], in the assay with Clostridioides difficile [8], with Clostridioides difficile [9] and with Clostridioides difficile [10] was 2 throughout. The Ratio with Clostridioides difficile [11] and in the assay on Clostridioides difficile [12] was 2 throughout.
Take `CCCCCCCN[C@@]1(C)C[C@H](O[C@H]2[C@H](Oc3c4cc5cc3Oc3ccc(cc3Cl)[C@@H](O)[C@@H](NC(=O)[C@H](N)CC(C)C)C(=O)N[C@@H](CC(N)=O)C(=O)N[C@H]5C(=O)N[C@H]3C(=O)N[C@H](C(=O)N[C@H](C(=O)O)c5cc(O)cc(O)c5-c5cc3ccc5O)[C@H](O)c3ccc(c(Cl)c3)O4)O[C@H](CO)[C@@H](O)[C@@H]2O)O[C@@H](C)[C@H]1O`: the MIC with Clostridioides difficile [1] was found to be 0.25 µg/mL (≈ 0.163 µM); in assay [2] it was 0.5 µg/mL (≈ 0.326 µM); in the assay with Clostridioides difficile [4] it was 0.5 µg/mL (≈ 0.326 µM); against Clostridioides difficile [6], 0.25 µg/mL (≈ 0.163 µM); against Enterococcus faecalis [13] it was 8 µg/mL (≈ 5.22 µM). The Ratio with Clostridioides difficile [3], with Clostridioides difficile [5], in the assay with Clostridioides difficile [7], in the assay with Clostridioides difficile [8], in the assay with Clostridioides difficile [9] and in the assay on Clostridioides difficile [10] was 2 throughout. Besides, the Ratio in the assay on Clostridioides difficile [11] and in the assay on Clostridioides difficile [12] was 2 in each case.
As to `CCCCCCCCCCCN[C@@]1(C)C[C@H](O[C@H]2[C@H](Oc3c4cc5cc3Oc3ccc(cc3Cl)[C@@H](O)[C@@H](NC(=O)[C@H](N)CC(C)C)C(=O)N[C@@H](CC(N)=O)C(=O)N[C@H]5C(=O)N[C@H]3C(=O)N[C@H](C(=O)N[C@H](C(=O)O)c5cc(O)cc(O)c5-c5cc3ccc5O)[C@H](O)c3ccc(c(Cl)c3)O4)O[C@H](CO)[C@@H](O)[C@@H]2O)O[C@@H](C)[C@H]1O`, the MIC (in the assay with Clostridioides difficile [1]; in assay [2]; in the assay with Clostridioides difficile [4]; against Clostridioides difficile [6]; against Enterococcus faecalis [13]) was 0.5 µg/mL (≈ 0.315 µM) in each case. Moreover, the Ratio in the assay with Enterococcus faecalis [14] and in the assay on Enterococcus faecalis [15] was 64 in each case.
Consider `CC(C)C[C@@H](N)C(=O)N[C@H]1C(=O)N[C@@H](CC(N)=O)C(=O)N[C@H]2C(=O)N[C@H]3C(=O)N[C@H](C(=O)N[C@H](C(=O)O)c4cc(O)cc(O)c4-c4cc3ccc4O)[C@H](O)c3ccc(c(Cl)c3)Oc3cc2cc(c3O[C@@H]2O[C@H](CO)[C@@H](O)[C@H](O)[C@H]2O[C@H]2C[C@](C)(NCCC(C)CC(C)(C)C)[C@H](O)[C@H](C)O2)Oc2ccc(cc2Cl)[C@H]1O` (some centres not stated), for which the MIC worked out at 0.25 µg/mL (≈ 0.16 µM) with Clostridioides difficile [1]; 0.5 µg/mL (≈ 0.32 µM) in assay [2]; 0.5 µg/mL (≈ 0.32 µM) in the assay with Clostridioides difficile [4]; 0.25 µg/mL (≈ 0.16 µM) with Clostridioides difficile [6]; 8 µg/mL (≈ 5.12 µM) with Enterococcus faecalis [13]. Further, the Ratio in the assay with Clostridioides difficile [3], in the assay on Clostridioides difficile [5], with Clostridioides difficile [7], in the assay with Clostridioides difficile [8], with Clostridioides difficile [9] and in the assay on Clostridioides difficile [10] was 2 in each case. Besides, the Ratio in the assay with Clostridioides difficile [11] and with Clostridioides difficile [12] was 2 throughout.
